Experimental data from ChEMBL document CHEMBL4251659, “Anti-Influenza Triterpene Saponins from the Bark of Burkea africana” (J Nat Prod, 2018).

How the values were obtained:
Influenza A virus = test: Antiviral activity against Influenza A virus H1N1 A/Jena/8178/09 infected in MDCK cells assessed as inhibition of virus-induced cytopathic effect after 48 hrs; type: functional, organism-based
How it was run: (§1)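 Run on 2-day-old confluent MDCK monolayers. Test concentrations reached a maximum of 100 μM for pure compounds and 100 μg/mL for extracts or fractions. Virus input gave complete CPE at 48 h post-infection, when inhibition was scored. Each concentration was tested twice. IC50 (50% inhibition of virus-induced CPE) is the mean of at least three experiments.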

Influenza A virus H3N2 = test: Antiviral activity against Influenza A virus H3N2 A/Hong Kong/68 infected in MDCK cells assessed as inhibition of virus-induced cytopathic effect after 48 hrs; type: functional, organism-based; how it was run: as §1
[1] = Selectivity index, ratio of CC50 for MDCK cells to IC50 for Influenza A virus H3N2 A/Hong Kong/68 infected in MDCK cells; type: toxicity, cell-based; settings: dog, read-out: Ratio CC50/IC50
How it was run: (§2)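 SI was calculated as CC50/IC50. CC50 was measured on 2-day-old confluent MDCK monolayers 72 h after sample addition, at a maximum of 100 μM for compounds or 100 μg/mL for extracts or fractions, with each concentration tested twice. IC50 came from the 48 h CPE inhibition assay. Both are means of at least three experiments.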

[2] = Selectivity index, ratio of CC50 for MDCK cells to IC50 for Influenza A virus H1N1 A/Jena/8178/09 infected in MDCK cells; type: toxicity, cell-based; settings: dog, read-out: Ratio CC50/IC50; how it was run: as §2

Row | Structure (SMILES) | IC50 (Influenza A virus) | IC50 (Influenza A virus H3N2) | selectivity ratio [1] | selectivity ratio [2]
1 | C=C(C)[C@@H]1CC[C@]2(C(=O)O)CC[C@]3(CO)[C@H](CC[C@@H]4[C@@]5(C)C[C@@H](O)[C@H](O[C@@H]6O[C@H](CO)[C@@H](O)[C@H](O)[C@H]6O[C@@H]6OC[C@@H](O)[C@H](O)[C@H]6O)C(C)(C)[C@@H]5CC[C@]43C)[C@@H]12 | Not Active | Not Active | – | –
2 | C=C(C)[C@@H]1CC[C@]2(C(=O)O)CC[C@]3(C)[C@H](CC[C@@H]4[C@@]5(C)C[C@@H](O)[C@H](O[C@@H]6O[C@H](CO)[C@@H](O)[C@H](O)[C@H]6O[C@@H]6OC[C@@H](O)[C@H](O)[C@H]6O)C(C)(C)[C@@H]5CC[C@]43C)[C@@H]12 | – | Not Active | – | –
3 | C[C@H]1O[C@@H](O[C@H]2[C@H](O)[C@@H](O[C@@H]3OC[C@@H](O)[C@H](O)[C@H]3O)[C@H](O[C@H]3[C@H](O)C[C@]4(C)[C@H]5CC=C6[C@@H]7CC(C)(C)CC[C@]7(C(=O)O)CC[C@@]6(C)[C@]5(C)CC[C@H]4C3(C)C)O[C@@H]2CO)[C@@H](O)[C@@H](O)[C@@H]1O | Not Active | – | – | –
4 | C=C(C)[C@@H]1CC[C@]2(C(=O)O)CC[C@]3(CO)[C@H](CC[C@@H]4[C@@]5(C)C[C@@H](O)[C@H](O[C@@H]6O[C@H](CO)[C@@H](O)[C@H](O)[C@H]6O[C@@H]6O[C@H](CO)[C@@H](O)[C@H](O)[C@H]6O)C(C)(C)[C@@H]5CC[C@]43C)[C@@H]12 | – | Not Active | – | –
5 | CC1(C)CC[C@]2(C(=O)O)CC[C@]3(C)C(=CC[C@@H]4[C@@]5(C)C[C@@H](O)[C@H](O)C(C)(C)[C@@H]5CC[C@]43C)[C@@H]2C1 [MASLINIC ACID] | Not Active | Not Active | – | –
6 | CC1(C)C[C@H]2C3=CC[C@@H]4[C@@]5(C)CC[C@H](O)C(C)(C)[C@@H]5CC[C@@]4(C)[C@]3(C)CC[C@@]2(C(=O)O)C[C@H]1OC(=O)/C=C/c1ccccc1 | – | – | > 11 | > 15
7 | C=C(C)[C@@H]1CC[C@]2(C(=O)O)CC[C@]3(C)[C@H](CC[C@@H]4[C@@]5(C)C[C@@H](O)[C@H](O)C(C)(C)[C@@H]5CC[C@]43C)[C@@H]12 [ALPHITOLIC ACID] | Not Active | Not Active | – | –
8 | CC1(C)C[C@H]2C3=CC[C@@H]4[C@@]5(C)C[C@@H](O)[C@H](O)C(C)(C)[C@@H]5CC[C@@]4(C)[C@]3(C)CC[C@@]2(C(=O)O)C[C@H]1OC(=O)/C=C/c1ccccc1 | – | – | > 9 | > 14
9 | C=C(C)[C@@H]1CC[C@]2(C(=O)O)CC[C@]3(CO)[C@H](CC[C@@H]4[C@@]5(C)C[C@@H](O)[C@H](O)C(C)(C)[C@@H]5CC[C@]43C)[C@@H]12 | – | Not Active | – | –
